Values after ≈ are worked out from the molar mass of the structure shown. Active and inactive are the calls of the source. No cut-off for these calls is given here.
Legend:
Staphylococcus aureus [1] = experiment: Antibacterial activity against methicillin-resistant Staphylococcus aureus USA300 assessed as reduction in bacterial growth by broth microdilution method; type: functional
Outline: (§1)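 Twofold serial dilution (microdilution) MIC in lysogeny broth (LB) medium against drug-resistant strains: MRSA USA300, vancomycin-resistant Enterococci, Klebsiella pneumoniae.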

Pseudomonas aeruginosa = experiment: Antibacterial activity against drug sensitive Pseudomonas aeruginosa PAO1 assessed as reduction in bacterial growth by broth microdilution method; type: functional
Outline: (§2)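 MICs were determined by standard twofold serial broth microdilution in lysogeny broth (LB) medium.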

Escherichia coli = experiment: Antibacterial activity against drug sensitive Escherichia coli DH5alpha assessed as reduction in bacterial growth by broth microdilution method; type: functional; outline: as §2
Staphylococcus aureus [2] = experiment: Antibacterial activity against drug sensitive Staphylococcus aureus RN4220 assessed as reduction in bacterial growth by broth microdilution method; type: functional; outline: as §2
Klebsiella pneumoniae = experiment: Antibacterial activity against drug-resistant Klebsiella pneumoniae assessed as reduction in bacterial growth by broth microdilution method; type: functional; outline: as §1
Bacillus subtilis = experiment: Antibacterial activity against drug sensitive Bacillus subtilis 168 assessed as reduction in bacterial growth by broth microdilution method; type: functional; outline: as §2
Enterococcus = experiment: Antibacterial activity against vancomycin-resistant Enterococcus assessed as reduction in bacterial growth by broth microdilution method; type: functional; outline: as §1
MCF7 = experiment: Cytotoxicity against human MCF7 cells assessed as inhibition of cell growth incubated for 24 hrs by MTT assay; type: functional, cell-based; conditions: MCF7, 24 h
Outline: (§3)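 MTT assay with 24 h exposure of cells to the samples. IC50 is the concentration giving 50% growth inhibition, reported as mean ± S.D. of three independent experiments.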

[3] = Cytotoxicity against human HK-2 cells assessed as inhibition of cell growth incubated for 24 hrs by MTT assay; type: toxicity, cell-based; outline: as §3
[4] = Cytotoxicity against human HEK293 cells assessed as inhibition of cell growth incubated for 24 hrs by MTT assay; type: toxicity, cell-based; outline: as §3
Staphylococcus aureus [5] = experiment: Antibacterial activity against methicillin-resistant Staphylococcus aureus infected in Kunming mouse corneal infection model assessed as reduction in viable bacterial count at 6 mg/ml, TOP administered 3 times daily for 1 week; type: functional, organism-based; conditions: time 1.0 weeks
Outline: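 Corneal infection model: male and female Kunming mice (~20 g) immunosuppressed with daily i.p. cyclophosphamide for 3 days. Anesthetized with i.p. avertin (400 mg kg-1), corneas abraded and given 20 μL MRSA (6 × 10^7 CFU mL-1). From 24 h post-infection, treated by topical smear three times daily for one week. Controls: 5% glucose and 5% vancomycin. Six mice per group. Corneal viable counts measured.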

Staphylococcus aureus [6] = experiment: Bactericidal activity against methicillin-resistant Staphylococcus aureus assessed as inhibition of bacterial growth at 2 times MIC incubated for 24 hrs by time kill assay; type: functional, organism-based
Outline: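 Time-kill: MRSA grown 24 h at 37 °C, adjusted to ~2 × 10^6 CFU mL-1, exposed at 2× or 3× MIC with shaking at 37 °C. Aliquots taken at 0.5–13 h, serially diluted 10-fold in PBS, plated on Mueller–Hinton agar, counted after 24 h at 37 °C. Duplicate.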

Structure (SMILES) | MIC (Staphylococcus aureus [1]) [µg/mL] | MIC (Pseudomonas aeruginosa) [µg/mL] | MIC (Escherichia coli) [µg/mL] | MIC (Staphylococcus aureus [2]) [µg/mL] | MIC (Klebsiella pneumoniae) [µg/mL] | MIC (Bacillus subtilis) [µg/mL] | MIC (Enterococcus) [µg/mL] | IC50 (MCF7) [µg/mL] | IC50 at 24 h [3] [µg/mL] | IC50 at 24 h [4] [µg/mL] | Activity (Staphylococcus aureus [5]) | Activity (Staphylococcus aureus [6])
Nc1nc2ccccc2nc1NCCc1ccc(Cl)c(Cl)c1 | > 128 | > 128 | > 128 | > 128 | > 128 | > 128 | > 128 | – | – | – | – | –
Nc1nc2ccccc2nc1NCCC1CCCCC1 | 128 (≈ 473 µM) | 128 (≈ 473 µM) | > 128 | 128 (≈ 473 µM) | > 128 | > 128 | > 128 | – | – | – | – | –
Nc1nc2ccccc2nc1NCCc1ccccc1 | > 128 | 128 (≈ 484 µM) | 128 (≈ 484 µM) | 32 (≈ 121 µM) | > 128 | 64 (≈ 242 µM) | > 128 | 72.3 (≈ 274 µM) | 130 (≈ 493 µM) | 123 (≈ 467 µM) | – | –
Nc1nc2ccccc2nc1NCCCc1ccccc1 | 128 (≈ 460 µM) | > 128 | 128 (≈ 460 µM) | 32 (≈ 115 µM) | 128 (≈ 460 µM) | 64 (≈ 230 µM) | 128 (≈ 460 µM) | 68.7 (≈ 247 µM) | 141 (≈ 506 µM) | 126 (≈ 451 µM) | – | –
NC[C@H]1O[C@H](O[C@H]2[C@H](O)[C@@H](O[C@H]3O[C@H](CO)[C@@H](O)[C@H](N)[C@H]3O)[C@H](N)C[C@@H]2N)[C@H](O)[C@@H](O)[C@@H]1O [KANAMYCIN] | 1 (≈ 2.06 µM) | 4 (≈ 8.26 µM) | 1 (≈ 2.06 µM) | 1 (≈ 2.06 µM) | 4 (≈ 8.26 µM) | 0.5 (≈ 1.03 µM) | 8 (≈ 16.5 µM) | – | – | – | – | –
Nc1nc2ccccc2nc1NCCc1ccccc1Br | 128 (≈ 373 µM) | 128 (≈ 373 µM) | > 128 | 128 (≈ 373 µM) | 64 (≈ 186 µM) | 64 (≈ 186 µM) | 128 (≈ 373 µM) | – | – | – | – | –
CN[C@H](CC(C)C)C(=O)N[C@H]1C(=O)N[C@@H](CC(N)=O)C(=O)N[C@H]2C(=O)N[C@H]3C(=O)N[C@H](C(=O)N[C@H](C(=O)O)c4cc(O)cc(O)c4-c4cc3ccc4O)[C@H](O)c3ccc(c(Cl)c3)Oc3cc2cc(c3O[C@@H]2O[C@H](CO)[C@@H](O)[C@H](O)[C@H]2O[C@H]2C[C@](C)(N)[C@H](O)[C@H](C)O2)Oc2ccc(cc2Cl)[C@H]1O | – | – | – | – | – | – | – | – | – | – | Active | –
Nc1nc2ccccc2nc1NCCc1ccccc1F | 128 (≈ 453 µM) | 128 (≈ 453 µM) | 128 (≈ 453 µM) | 64 (≈ 227 µM) | > 128 | 128 (≈ 453 µM) | 128 (≈ 453 µM) | – | – | – | – | –
COc1ccc(CCNc2nc3ccccc3nc2N)cc1 | 16 (≈ 54.4 µM) | 128 (≈ 435 µM) | 32 (≈ 109 µM) | 16 (≈ 54.4 µM) | 64 (≈ 217 µM) | 16 (≈ 54.4 µM) | > 128 | 71.5 (≈ 243 µM) | 139 (≈ 471 µM) | 129 (≈ 437 µM) | – | –
Nc1nc2ccccc2nc1NCc1ccc2ccccc2c1 | 64 (≈ 213 µM) | > 128 | 64 (≈ 213 µM) | 32 (≈ 107 µM) | > 128 | 32 (≈ 107 µM) | > 128 | 69.7 (≈ 232 µM) | 147 (≈ 488 µM) | 131 (≈ 435 µM) | – | –
Nc1nc2ccccc2nc1NCCC1=CCCCC1 | > 128 | > 128 | > 128 | 64 (≈ 238 µM) | > 128 | 128 (≈ 477 µM) | > 128 | – | – | – | – | –
O=c1[nH]cc(F)c(=O)[nH]1 [FLUOROURACIL] | – | – | – | – | – | – | – | 0.85 (≈ 6.53 µM) | – | – | – | –
CCNc1nc2ccccc2nc1N | > 128 | 128 (≈ 680 µM) | > 128 | 128 (≈ 680 µM) | > 128 | 128 (≈ 680 µM) | 128 (≈ 680 µM) | – | – | – | – | –
CCn1cc(C(=O)O)c(=O)c2cc(F)c(N3CCNCC3)cc21 | – | – | – | – | – | – | – | – | – | – | – | Active
Nc1nc2ccccc2nc1NCCc1ccc(F)cc1 | > 128 | > 128 | 128 (≈ 453 µM) | 64 (≈ 227 µM) | 128 (≈ 453 µM) | 64 (≈ 227 µM) | 128 (≈ 453 µM) | – | – | – | – | –
Nc1nc2ccccc2nc1NCCc1ccc(Br)cc1 | > 128 | 128 (≈ 373 µM) | 128 (≈ 373 µM) | 64 (≈ 186 µM) | > 128 | 64 (≈ 186 µM) | > 128 | – | – | – | – | –
COc1cccc(CCNc2nc3ccccc3nc2N)c1 | 16 (≈ 54.4 µM) | 64 (≈ 217 µM) | 16 (≈ 54.4 µM) | 8 (≈ 27.2 µM) | 64 (≈ 217 µM) | 32 (≈ 109 µM) | 128 (≈ 435 µM) | 74.7 (≈ 254 µM) | 142 (≈ 483 µM) | 130 (≈ 443 µM) | – | –
CNc1nc2ccccc2nc1N | > 128 | 128 (≈ 735 µM) | 128 (≈ 735 µM) | 128 (≈ 735 µM) | > 128 | 64 (≈ 367 µM) | > 128 | – | – | – | – | –
Cc1ccc(CCNc2nc3ccccc3nc2N)cc1 | 32 (≈ 115 µM) | 64 (≈ 230 µM) | 32 (≈ 115 µM) | 16 (≈ 57.5 µM) | 64 (≈ 230 µM) | 32 (≈ 115 µM) | > 128 | 70.9 (≈ 255 µM) | 150 (≈ 538 µM) | 136 (≈ 487 µM) | – | –

Source: ChEMBL document CHEMBL6177922, “Antibacterial activity of the structurally novel C-2 amine-substituted analogues based on quinoxaline” (RSC Med Chem, 2025)
